The record followed here is the RNAGym collection of RNA variant scans (doi:10.1038/nmeth.2970).

Sequences and labels used below:
B1: GFP aptamer (parent)
chain: GCUUCUGGACUGCGAUGGGAGCACGAAACGUCGUGGCGCAAUUGGGUGGGGAAAGUCCUUAAAAGAGGGCCACCACAGAAGC

In this data set the parent is B1. The data set is described as follows: HiTS-RAP. As to conditions: with EGFP. The procedure, abridged:
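Aptamer templates containing a T7 promoter and ter site were sequenced on an Illumina GAIIx flowcell, transcribed in situ with T7 RNA polymerase and halted with GST-Tus for 30 minutes at 37°C. Clusters were imaged after 30 minutes at room temperature with EGFP-mOrange at 0.04 nM to 625 nM in fivefold steps. Kd was obtained from per-lane weighted Hill fits to decay-corrected, sequencing-normalised, per-sequence mean intensities, geometrically averaged over lanes. Three lanes entered that average, and non-rising sequences were given 125 nM.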
Turning to GCUUCUGGACUGCGAUGGGAGCACGAAACGUCGUGGCGCAAUUGGGUGGGGAAAGUCCUUAAAAGAGGGCCACCACAGAAGG, the Kd was found to be 10.1 nM.

In the case of GCUUCUGGACUGCGAUGGGAGCACGAAACGUCGUGGCGCAAUUGGGUGGGGAAAGUCCUUAAAAGAGGGCCACCACAGAAGU, the Kd was determined as 4.16 nM. The same measure for GCUUCUGGACUGCGAUGGGAGCACGAAACGUCGUGGCGCAAUUGGGUGGGGAAAGUCCUUAAAAGAGGGCCACCACAGAAGA: 3.36 nM; for GCUUCUGGACUGCGAUGGGAGCACGAAACGUCGUGGCGCAAUUGGGUGGGGAAAGUCCUUAACAGAGGGCCACCACAGAAGC: at least 125 nM; for GCUUCUGGACUGCGAUGGGAGCACGAAACGUCGUGGCGCAAUUGGGUGGGGAAAGUCCUUAAUAGAGGGCCACCACAGAAGC: at least 125 nM. With GCUUCUGGACUGCGAUGGGAGCACGAAACGUCGUGGCGCAAUUGGGUGGGGAAAGUCCUUAAGAGAGGGCCACCACAGAAGC the figure was 8.55 nM. For GCUUCUGGACUGCGAUGGGAGCACGAAACGUCGUGGCGCAAUUGGGUGGGGAAAGUCCUUAAAAGAGGGCGACCACAGAAGC, the dissociation constant Kd worked out at 37.3 nM. The same measure for GCUUCUGGACUGCGAUGGGAGCACGAAACGUCGUGGCGCAAUUGGGUGGGGAAAGUCCUUAAAAGAGGGCUACCACAGAAGC: 14.5 nM; for GCUUCUGGACUGCGAUGGGAGCACGAAACGUCGUGGCGCAAUUGGGUGGGGAAAGUCCUUAAAAGAGGGCAACCACAGAAGC: at least 125 nM; for GCUUCUGGACUGCGAUGGGAGCACGAAACGUCGUGGCGCAAUUGGGUGGGGAAAGUCCUUAAAAGAGGGCCACCACAGAAAC: 5.44 nM. In the case of GCUUCUGGACUGCGAUGGGAGCACGAAACGUCGUGGCGCAAUUGGGUGGGGAAAGUCCUUAAAAGAGGGCCACCACAGAAUC, the equilibrium dissociation constant (Kd) is 4.53 nM. With GCUUCUGGACUGCGAUGGGAGCACGAAACGUCGUGGCGCAAUUGGGUGGGGAAAGUCCUUAAAAGAGGGCCACCACAGAACC the figure was 14.1 nM; with GCUUCUGGACUGCGAUGGGAGCACGAAACGUCGUGGCGCAAUUGGGUGGGGAAAGUCCUUAAAAGAGGGCCGUCACAGAAGC, 8.64 nM.

As to GCUUCUGGACUGCGAUGGGAGCACGAAACGUCGUGGCGCAAUUGGGUGGGGAAAGUCCUUAAAAGAGGGCCACCAGAGAAGC, the Kd came to 28.8 nM. GCUUCUGGACUGCGAUGGGAGCACGAAACGUCGUGGCGCAAUUGGGUGGGGAAAGUCCUUAAAAGAGGGCCACCAUAGAAGC: the Kd came out at 37.1 nM. For GCUUCUGGACUGCGAUGGGAGCACGAAACGUCGUGGCGCAAUUGGGUGGGGAAAGUCCUUAAAAGAGGGCCACCAAAGAAGC, the Kd is 13.6 nM. As to GCUUCUGGACUGCGAUGGGAGCACGAAACGUCGUGGCGCAAUUGGGUGGGGAAAGUCCUUAAAAGAGGGCCACCACAGCAGC, the Kd was determined as 18.6 nM.

For GCUUCUGGACUGCGAUGGGAGCACGAAACGUCGUGGCGCAAUUGGGUGGGGAAAGUCCUUAAAAGAGGGCCACCACAGGAGC, the Kd turned out to be 4.31 nM. The same measure for GCUUCUGGACUGCGAUGGGAGCACGAAACGUCGUGGCGCAAUUGGGUGGGGAAAGUCCUUAAAAGAGGGCCACCACAGUAGC: 7.52 nM; for GCUUCUGGACUGCGAUGGGAGCACGAAACGUCGUGGCGCAAUUGGGUGGGGAAAGUCCUUAAAAGAGGGCCACCACGGAAGC: 4.77 nM; for GCUUCUGGACUGCGAUGGGAGCACGAAACGUCGUGGCGCAAUUGGGUGGGGAAAGUCCUUAAAAGAGGGCCACCACUGAAGC: 10.8 nM. The same measure for GCUUCUGGACUGCGAUGGGAGCACGAAACGUCGUGGCGCAAUUGGGUGGGGAAAGUCCUUAAAAGAGGGCCACCACCGAAGC: 15.3 nM; for GCUUCUGGACUGCGAUGGGAGCACGAAACGUCGUGGCGCAAUUGGGUGGGGAAAGUCCUUAAAAGAGGGCCACCGCAGAAGC: 9.8 nM; for GCUUCUGGACUGCGAUGGGAGCACGAAACGUCGUGGCGCAAUUGGGUGGGGAAAGUCCUUAAAAGAGGGCCACCCCAGAAGC: 26.6 nM. The same measure for GCUUCUGGACUGCGAUGGGAGCACGAAACGUCGUGGCGCAAUUGGGUGGGGAAAGUCCUUAAAAGAGGGCCACCUCAGAAGC: 26.3 nM; for GCUUCUGGACUGCGAUGGGAGCACGAAACGUCGUGGCGCAAUUGGGUGGGGAAAGUCCUUAAAAGAGGCCCACCACAGAAGC: at least 125 nM. Regarding GCUUCUGGACUGCGAUGGGAGCACGAAACGUCGUGGCGCAAUUGGGUGGGGAAAGUCCUUAAAAGAGGACCACCACAGAAGC, the Kd was at least 125 nM. In the case of GCUUCUGGACUGCGAUGGGAGCACGAAACGUCGUGGCGCAAUUGGGUGGGGAAAGUCCUUAAAAGAGGUCCACCACAGAAGC, the Kd was 3.44 nM. The same measure for GCUUCUGGACUGCGAUGGGAGCACGAAACGUCGUGGCGCAAUUGGGUGGGGAAAGUCCUUAAAAGAGGGCCACCACAGAGGC: 3.57 nM; for GCUUCUGGACUGCGAUGGGAGCACGAAACGUCGUGGCGCAAUUGGGUGGGGAAAGUCCUUAAAAGAGGGCCACCACAGAUGC: 6.99 nM; for GCUUCUGGACUGCGAUGGGAGCACGAAACGUCGUGGCGCAAUUGGGUGGGGAAAGUCCUUAAAAGAGGGCCACCACAGACGC: 12.1 nM. In the case of GCUUCUGGACUGCGAUGGGAGCACGAAACGUCGUGGCGCAAUUGGGUGGGGAAAGUCCUUAAAAGAGGGGCACCACAGAAGC, the dissociation constant (Kd) came out at 43.1 nM.

As to GCUUCUGGACUGCGAUGGGAGCACGAAACGUCGUGGCGCAAUUGGGUGGGGAAAGUCCUUAAAAGAGGGACACCACAGAAGC, the Kd turned out to be 79.2 nM. On to GCUUCUGGACUGCGAUGGGAGCACGAAACGUCGUGGCGCAAUUGGGUGGGGAAAGUCCUUAAAAGAGGGUCACCACAGAAGC, for which the dissociation constant (Kd) was 7.23 nM. With GCUUCUGGACUGCGAUGGGAGCACGAAACGUCGUGGCGCAAUUGGGUGGGGAAAGUCCUUAAAAGAGGGCCACCGCAGGAGC the figure was 6.58 nM; with GCUUCUGGACUGCGAUGGGAGCACGAAACGUCGUGGCGCAAUUGGGUGGGGAAAGUCCUUAAAAGAGGGCCUCCACAGAAGC, 17.7 nM; with GCUUCUGGACUGCGAUGGGAGCACGAAACGUCGUGGCGCAAUUGGGUGGGGAAAGUCCUUAAAAGAGGGCCCCCACAGAAGC, at least 125 nM. The same measure for GCUUCUGGACUGCGAUGGGAGCACGAAACGUCGUGGCGCAAUUGGGUGGGGAAAGUCCUUAAAAGAGGGCCGCCACAGAAGC: 3.33 nM; for GCUUCUGGACUGCGAUGGGAGCACGAAACGUCGUGGCGCAAUUGGGUGGGGAAAGUCCUUAAAAGGGGGCCACUACAGAAGC: 12.3 nM; for GCUUCUGGACUGCGAUGGGAGCACGAAACGUCGUGGCGCAAUUGGGUGGGGAAAGUCCUUAAAACAGGGCCACCACAGAAGC: 35.3 nM.

Turning to GCUUCUGGACUGCGAUGGGAGCACGAAACGUCGUGGCGCAAUUGGGUGGGGAAAGUCCUUAAAAAAGGGCCACCACAGAAGC, the Kd was determined as 12.4 nM. The same measure for GCUUCUGGACUGCGAUGGGAGCACGAAACGUCGUGGCGCAAUUGGGUGGGGAAAGUCCUUAAAAUAGGGCCACCACAGAAGC: at least 125 nM; for GCUUCUGGACUGCGAUGGGAGCACGAAACGUCGUGGCGCAAUUGGGUGGGGAAAGUCCUUAAACGAGGGCCACCACAGAAGC: at least 125 nM; for GCUUCUGGACUGCGAUGGGAGCACGAAACGUCGUGGCGCAAUUGGGUGGGGAAAGUCCUUAAAGGAGGGCCACCACAGAAGC: at least 125 nM. Take GCUUCUGGACUGCGAUGGGAGCACGAAACGUCGUGGCGCAAUUGGGUGGGGAAAGUCCUUAAAUGAGGGCCACCACAGAAGC: the equilibrium dissociation constant (Kd) was at least 125 nM. The same measure for GCUUCUGGACUGCGAUGGGAGCACGAAACGUCGUGGCGCAAUUGGGUGGGGAAAGUCCUUAAAAGAGAGCCACCACAGAAGC: 27.5 nM.

Regarding GCUUCUGGACUGCGAUGGGAGCACGAAACGUCGUGGCGCAAUUGGGUGGGGAAAGUCCUUAAAAGAGUGCCACCACAGAAGC, the Kd was 15.9 nM. The same measure for GCUUCUGGACUGCGAUGGGAGCACGAAACGUCGUGGCGCAAUUGGGUGGGGAAAGUCCUUAAAAGAGCGCCACCACAGAAGC: 55.4 nM; for GCUUCUGGACUGCGAUGGGAGCACGAAACGUCGUGGCGCAAUUGGGUGGGGAAAGUCCUUAGAAGAGGGCCACCACAGAAGC: 3.54 nM.

Turning to GCUUCUGGACUGCGAUGGGAGCACGAAACGUCGUGGCGCAAUUGGGUGGGGAAAGUCCUUAUAAGAGGGCCACCACAGAAGC, the Kd amounted to 3.36 nM. The same measure for GCUUCUGGACUGCGAUGGGAGCACGAAACGUCGUGGCGCAAUUGGGUGGGGAAAGUCCUUAAAAGAUGGCCACCACAGAAGC: 9.04 nM.

With GCUUCUGGACUGCGAUGGGAGCACGAAACGUCGUGGCGCAAUUGGGUGGGGAAAGUCCUUAAAAGACGGCCACCACAGAAGC, the Kd was 11.8 nM.

On to GCUUCUGGACUGCGAUGGGAGCACGAAACGUCGUGGCGCAAUUGGGUGGGGAAAGUCCUUAAAAGAAGGCCACCACAGAAGC, for which the Kd was 14.2 nM. As for GCUUCUGGACUGCGAUGGGAGCACGAAACGUCGUGGCGCAAUUGGGUGGGGAAAGUCCUUAAAAGAGGGCCACGACAGAAGC, the equilibrium dissociation constant (Kd) stood at 14.5 nM. The same measure for GCUUCUGGACUGCGAUGGGAGCACGAAACGUCGUGGCGCAAUUGGGUGGGGAAAGUCCUUAAAAGAGGGCCACAACAGAAGC: 28.9 nM. In the case of GCUUCUGGACUGCGAUGGGAGCACGAAACGUCGUGGCGCAAUUGGGUGGGGAAAGUCCUUAAAAGAGGGCCACUACAGAAGC, the Kd was determined as 6.27 nM. Turning to GCUUCUGGACUGCGAUGGGAGCACGAAACGUCGUGGCGCAAUUGGGUGGGGAAAGUCCUUAAAAGGGGGCCACCACAGAAGC, the dissociation constant Kd turned out to be 11.2 nM. With GCUUCUGGACUGCGAUGGGAGCACGAAACGUCGUGGCGCAAUUGGGUGGGGAAAGUCCUUAAAAGUGGGCCACCACAGAAGC the figure was 8.88 nM.

Consider GCUUCUGGACUGCGAUGGGAGCACGAAACGUCGUGGCGCAAUUGGGUGGGGAAAGUCCUUAAAAGAGGGCCGCUACAGAAGC, for which the Kd came out at 7.35 nM. For GCUUCUGGACUGCGAUGGGAGCACGAAACGUCGUGGCGCAAUUGGGUGGGGAAAGUCCUUAAAAGAGGGCCACCGCGGAAGC, the dissociation constant Kd came to 6.48 nM. The same measure for GCUUCUGGACUGCGAUGGGAGCACGAAACGUCGUGGCGCAAUUGGGUGGGGAAAGUCCUUAAAAGAGGGCCAUUACAGAAGC: 7.64 nM; for GCUUCUGGACUGCGAUGGGAGCACGAAACGUCGUGGCGCAAUUGGGUGGGGAAAGUCCUUAAAAGAGGGCCAACACAGAAGC: 8.52 nM; for GCUUCUGGACUGCGAUGGGAGCACGAAACGUCGUGGCGCAAUUGGGUGGGGAAAGUCCUUAAAAGAGGGCCAGCACAGAAGC: 7.26 nM. The same measure for GCUUCUGGACUGCGAUGGGAGCACGAAACGUCGUGGCGCAAUUGGGUGGGGAAAGUCCUUAAAAGAGGGCCAUCACAGAAGC: 6.59 nM; for GCUUCUGGACUGCGAUGGGAGCACGAAACGUCGUGGCGCAAUUGGGUGGGGAAAGUCCUUAAAAGAGGGCCACCACAUAAGC: 6.2 nM. Turning to GCUUCUGGACUGCGAUGGGAGCACGAAACGUCGUGGCGCAAUUGGGUGGGGAAAGUCCUUAAAAGAGGGCCACCACACAAGC, the Kd was 43.8 nM. The same measure for GCUUCUGGACUGCGAUGGGAGCACGAAACGUCGUGGCGCAAUUGGGUGGGGAAAGUCCUUAAAAGAGGGCCACCACAAAAGC: 13.2 nM.

By Kd is commonly meant a measure of binding affinity in units of concentration.
